Reference: ChEMBL document CHEMBL1155167, “Fluoroquinolone resistance in atypical pneumococci and oral streptococci: evidence of horizontal gene transfer of fluoroquinolone resistance determinants from Streptococcus pneumoniae” (2007)
In brackets after ≈: the same amount, converted by molar mass.

Assays:
[1] = test system: Streptococcus oralis; test: Antimicrobial activity against Streptococcus oralis HK579 with gyrA Ser114Gly, and parC Ser52Gly, Asn91Asp mutation by broth dilution method; format: functional
Procedure, shortened: (§1)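 Ciprofloxacin and levofloxacin MICs were determined by broth dilution following CLSI (formerly NCCLS) guidance. S. pneumoniae ATCC 6303 and ATCC 49619 served as control strains. Reference strains were S. mitis ATCC 49456 and S. oralis ATCC 10557. The clinical isolates came from patients at a Hong Kong teaching hospital.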

[2] = test system: Streptococcus mitis; test: Antimicrobial activity against Streptococcus mitis HK141 with gyrA Ser114Gly, and parC Ser52Gly, Asn91Asp mutation by broth dilution method; format: functional; procedure, shortened: as §1
[3] = test system: Streptococcus pneumoniae; test: Antimicrobial activity against Streptococcus pneumoniae L14 with parC Lys137Asn and parE Ile460Val mutation by broth dilution method
[4] = test system: Streptococcus pneumoniae; test: Antimicrobial activity against Streptococcus pneumoniae L5 with parE Ile460Val mutation by broth dilution method
[5] = test system: Streptococcus pneumoniae; test: Antimicrobial activity against Streptococcus pneumoniae L15 with parC Asp83Asn Lys137Asn and parE Ile460Val mutation by broth dilution method
[6] = test system: Streptococcus viridans; test: Antimicrobial activity against Viridans streptococcus L16 with gyrA Ser114Gly, gyrB Ser494Thr and parC Ser52Gly, Asn91Asp mutation by broth dilution method; format: functional; procedure, shortened: as §1
[7] = test system: Streptococcus oralis; test: Antimicrobial activity against Streptococcus oralis HK587 with gyrA Ser114Gly, and parC Ser52Gly, Asn91Asp mutation by broth dilution method; format: functional; procedure, shortened: as §1
[8] = test system: Streptococcus oralis; test: Antimicrobial activity against Streptococcus oralis HK232 with gyrA Ser114Gly, and parC Ser52Gly, Asn91Asp mutation by broth dilution method; format: functional; procedure, shortened: as §1
[9] = test system: Streptococcus mitis; test: Antimicrobial activity against Streptococcus mitis HK677 with gyrA Ser81Leu, Ser114Gly, gyrB Ser494Thr, parC Ser52Gly, Asp83Tyr, Asn91Asp and parE Arg447Ser mutation by broth dilution method; format: functional; procedure, shortened: as §1
[10] = test system: Streptococcus pneumoniae; test: Antimicrobial activity against atypical Streptococcus pneumoniae L1 with gyrA Ser81Phe and parC Ser79Phe, Glu96Asp, Lys197Asn mutation by broth dilution method
[11] = test system: Streptococcus mitis; test: Antimicrobial activity against Streptococcus mitis HK137453 with gyrA Ser114Gly, and parC Ser52Gly, Asn91Asp mutation by broth dilution method; format: functional; procedure, shortened: as §1
[12] = test system: Streptococcus viridans; test: Antimicrobial activity against Viridans streptococcus L2 with gyrA Ser114Gly, gyrB Ser494Thr and parC Ser52Gly, Asn91Asp mutation by broth dilution method; format: functional; procedure, shortened: as §1
[13] = test system: Streptococcus pneumoniae; test: Antimicrobial activity against Streptococcus pneumoniae L6 with gyrA Ser81Phe, parC Lys137Asn and parE Ile460Val mutation by broth dilution method
[14] = test system: Streptococcus pneumoniae; test: Antimicrobial activity against Streptococcus pneumoniae L12 with gyrA Ser81Phe, parC Ser79 Phe and parE Ile460Val mutation by broth dilution method
[15] = test system: Streptococcus mitis; test: Antimicrobial activity against Streptococcus mitis HK188 with gyrA Ser114Gly, and parC Ser52Gly, Asn91Asp, Glu135Asp mutation by broth dilution method; format: functional; procedure, shortened: as §1
[16] = test system: Streptococcus pneumoniae; test: Antimicrobial activity against atypical Streptococcus pneumoniae L27 with parC Ser52Gly, Asn91Asp, Glu135Asp mutation by broth dilution method
[17] = test system: Streptococcus oralis; test: Antimicrobial activity against Streptococcus oralis HK619 with gyrA Ser114Gly, and parC Ser52Gly, Asn91Asp mutation by broth dilution method; format: functional; procedure, shortened: as §1
[18] = test system: Streptococcus mitis; test: Antimicrobial activity against Streptococcus mitis HK125807 with gyrA Ser114Gly, and parC Ser52Gly, Asn91Asp mutation by broth dilution method; format: functional; procedure, shortened: as §1
[19] = test system: Streptococcus viridans; test: Antimicrobial activity against Viridans streptococcus L17 with gyrA Ser114Gly, gyrB Ser494Thr and parC Ser52Gly, Asn91Asp mutation by broth dilution method; format: functional; procedure, shortened: as §1
[20] = test system: Streptococcus mitis; test: Antimicrobial activity against Streptococcus mitis HK260 with gyrA Ser114Gly, and parC Ser52Gly, Asn91Asp mutation by broth dilution method; format: functional; procedure, shortened: as §1
[21] = test system: Streptococcus oralis; test: Antimicrobial activity against Streptococcus oralis HK312 with gyrA Ser114Gly, and parC Ser52Gly, Asn91Asp mutation by broth dilution method; format: functional; procedure, shortened: as §1
[22] = test system: Streptococcus oralis; test: Antimicrobial activity against Streptococcus oralis HK575 with gyrA Ser114Gly, Leu155Val and parC Ser52Gly, Asn91Asp, Pro140Ser mutation by broth dilution method; format: functional; procedure, shortened: as §1
[23] = test system: Streptococcus viridans; test: Antimicrobial activity against Viridans streptococcus L21 with gyrB Ser494Thr and parC Lys137Asn mutation by broth dilution method; format: functional; procedure, shortened: as §1
[24] = test system: Streptococcus oralis; test: Antimicrobial activity against Streptococcus oralis HK496 with gyrA Ser114Gly, and parC Ser52Gly, Asn91Asp mutation by broth dilution method; format: functional; procedure, shortened: as §1
[25] = test system: Streptococcus pneumoniae; test: Antimicrobial activity against atypical Streptococcus pneumoniae L25 with parC Lys137Asn mutation by broth dilution method
[26] = test system: Streptococcus pneumoniae; test: Antimicrobial activity against Streptococcus pneumoniae L13 with parC Asp83Tyr and parE Ile460Val mutation by broth dilution method
[27] = test system: Streptococcus viridans; test: Antimicrobial activity against Viridans streptococcus L26 gyrA Ser81Phe and parC Lys137Asn mutation by broth dilution method; format: functional; procedure, shortened: as §1
[28] = test system: Streptococcus oralis; test: Antimicrobial activity against Streptococcus oralis HK123 with gyrA Ser114Gly, and parC Ser52Gly, Asn91Asp mutation by broth dilution method; format: functional; procedure, shortened: as §1
[29] = test system: Streptococcus viridans; test: Antimicrobial activity against Viridans streptococcus L19 with gyrA Ser114Gly, gyrB Ser494Thr, parC Ser52Gly, Asn91Asp and parE Ile460Val mutation by broth dilution method; format: functional; procedure, shortened: as §1

SMILES: O=C(O)c1cn(C2CC2)c2cc(N3CCNCC3)c(F)cc2c1=O [CIPROFLOXACIN]
- MIC [1]: 4 µg/mL (≈ 12.1 µM)
- MIC [2]: 1 µg/mL (≈ 3.02 µM)
- MIC [3]: 4 µg/mL (≈ 12.1 µM)
- MIC [4]: 4 µg/mL (≈ 12.1 µM)
- MIC [5]: 8 µg/mL (≈ 24.1 µM)
- MIC [6]: 4 µg/mL (≈ 12.1 µM)
- MIC [7]: 4 µg/mL (≈ 12.1 µM)
- MIC [8]: 2 µg/mL (≈ 6.04 µM)
- MIC [9]: 128 µg/mL (≈ 386 µM)
- MIC [10]: > 32 µg/mL
- MIC [11]: 2 µg/mL (≈ 6.04 µM)
- MIC [12]: 4 µg/mL (≈ 12.1 µM)
- MIC [13]: 8 µg/mL (≈ 24.1 µM)
- MIC [14]: 64 µg/mL (≈ 193 µM)
- MIC [15]: 1 µg/mL (≈ 3.02 µM)
- MIC [16]: 4 µg/mL (≈ 12.1 µM)
- MIC [17]: 4 µg/mL (≈ 12.1 µM)
- MIC [18]: 2 µg/mL (≈ 6.04 µM)
- MIC [19]: 4 µg/mL (≈ 12.1 µM)
- MIC [20]: < 0.5 µg/mL
- MIC [21]: 4 µg/mL (≈ 12.1 µM)
- MIC [22]: 1 µg/mL (≈ 3.02 µM)
- MIC [23]: 16 µg/mL (≈ 48.3 µM)
- MIC [24]: 2 µg/mL (≈ 6.04 µM)
- MIC [25]: 4 µg/mL (≈ 12.1 µM)
- MIC [26]: 4 µg/mL (≈ 12.1 µM)
- MIC [27]: 16 µg/mL (≈ 48.3 µM)
- MIC [28]: 4 µg/mL (≈ 12.1 µM)
- MIC [29]: 4 µg/mL (≈ 12.1 µM)
